Compounds with a hit are over-represented: about 1.8% of the library has one in this group of screens.
PABP1 MLLE inh: inhibitors of microRNA-mediated deadenylation, human PABP1 MLLE binding | P11940 | GST-MLLE / FITC-PAM2 fluorescence polarization | inhibition, % at 20 µM | 360,000 tested, 0.36% active; in the data active = inhibition above about 35%, passing the limit was not always enough
Target sequence (P11940 whole entry, looked up): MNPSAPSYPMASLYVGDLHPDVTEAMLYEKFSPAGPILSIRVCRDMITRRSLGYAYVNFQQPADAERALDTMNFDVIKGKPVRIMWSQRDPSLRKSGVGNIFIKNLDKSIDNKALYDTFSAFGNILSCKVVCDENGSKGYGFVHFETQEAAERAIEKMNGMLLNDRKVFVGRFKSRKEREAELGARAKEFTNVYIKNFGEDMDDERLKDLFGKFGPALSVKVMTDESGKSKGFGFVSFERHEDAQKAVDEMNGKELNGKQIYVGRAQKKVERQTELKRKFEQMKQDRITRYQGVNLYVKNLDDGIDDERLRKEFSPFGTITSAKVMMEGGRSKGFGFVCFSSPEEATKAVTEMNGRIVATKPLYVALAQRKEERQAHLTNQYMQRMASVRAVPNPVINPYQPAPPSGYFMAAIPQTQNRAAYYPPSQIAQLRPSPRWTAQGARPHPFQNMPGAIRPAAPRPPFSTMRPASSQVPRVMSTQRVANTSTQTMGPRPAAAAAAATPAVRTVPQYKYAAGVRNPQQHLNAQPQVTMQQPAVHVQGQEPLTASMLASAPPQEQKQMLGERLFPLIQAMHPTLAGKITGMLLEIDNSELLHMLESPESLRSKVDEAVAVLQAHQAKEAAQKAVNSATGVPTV
core dimer inh: HCV core protein dimerization inhibition; TR-FRET GST/Flag-core106 dimerization, 1536-well; inhibition, % at 5 µM; 300,000 tested, 0.33% active; AID 1899;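 active = inhibition above the mean of all tested compounds plus 3 SD, set per screening campaign, cut at about 45% in these data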
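Assay system: tagged HCV core106 pair (GST and Flag); medium: KF-containing HEPES buffer, pH 7.45, DTT, CHAPS, BSA; also added: Eu donor and XL665 acceptor anti-tag antibodies; dosing: 5 µM single dose; timing: compound-protein-antibody incubation 4 h at 22.5 °C; signal: TR-FRET 671 and 617 nm emission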
UBC9 SUMO inh: SUMOylation inhibition. P63279. HTRF SUMOylation assay, SAE1/SAE2 + UBC9, in vitro. inhibition, % at 35 µM. 290,000 tested, 0.36% active. AID 2006; in the data active = inhibition above about 50%, passing the limit was not always enough; inconclusive = no clear call, values can overlap the other calls
eIF4H inh: inhibitors of RNA binding by human eIF4H; 290,000 tested, 0.94% active; eIF4H fluorescence polarization binding assay; AID 2012; inhibition, % at 35 µM;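 also: calls also rest on retests at 20 µM and on dose response follow-up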
eIF4E-4G inh: inhibitors of eIF4E and eIF4G interaction in translation initiation; P63073+Q04637; TR-FRET eIF4E-eIF4GI(517-606) binding, 2 h; inhibition, % at 21.7 µM; 220,000 tested, 0.37% active;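 active = inhibition above about 30%, limit read from the data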
PABP FP inh: blocks human PABP binding to poly(A) RNA | P11940 | 290,000 tested, 1% active | fluorescence polarization | calls only at 35 µM;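 also: calls also rest on retests at 20 µM and on dose response follow-up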
Numbers stand for hits; . = inactive; ? = inconclusive; / = no result given; + = active, no number; [ ] = remark or other dose. Unless noted, no rule for the calls is given here.

SMILES | PABP1 MLLE inh | core dimer inh | UBC9 SUMO inh | eIF4H inh | eIF4E-4G inh | PABP FP inh
N#Cc1ccc(-c2nc3ccc(Br)cn3c2Cc2ccsc2)cc1 | . | / | / | / | / | /
COc1cc(C=O)ccc1OC(=O)Nc1ccccc1 | . | . | / | / | / | /
Cc1ccc(NC(=O)CC2SC(=O)N(c3ccccc3)C2=O)cc1 (stereo not drawn) | 45 | . | . | . | . | .
O=C(O)CCC(=O)Nc1ccc2c(c1)Cc1cc(NC(=O)CCC(=O)O)ccc1-2 | . | . | . | 59 | / | .
Cc1ccc(C(=O)N2CCN(S(=O)(=O)c3ccccc3[N+](=O)[O-])C2)cc1 | . | . | . | . | . | .
Cc1cc(/C=N/n2c(COc3ccccc3)nc3ccccc3c2=O)c(O)c([N+](=O)[O-])c1 | . | . | 93 | . | . | .
CC(=O)Nc1nnc(SCc2cc(=O)c(OC(=O)c3ccccc3)co2)s1 | . | . | . | . | . | .
Cc1ccc(N(C(C)C(=O)Nc2ccc(S(=O)(=O)N3CCOCC3)cc2)S(C)(=O)=O)cc1 (stereo not drawn) | . | . | . | ? | . | +
O=C(Nc1ccccc1)Nn1cnnc1 | . | / | . | . | / | .
O=C(COC(=O)c1c2c(nc3ccccc13)/C(=C\c1ccco1)CC2)NC1CCCC1 | . | / | / | / | / | /
CC(=O)Nc1ccc(C(=O)CSc2ncn(-c3ccccc3)n2)cc1 | 41 | . | . | . | . | .
CCOCC(=O)Nc1nc2ccc(OCC)cc2s1 | . | . | . | . | . | .
CC(C)c1ccc(O)c(NC(=S)NC(=O)CCc2ccccc2)c1 | 43 | . | . | . | . | .
Cc1ccc2[nH]c3c(c2c1)CN(C(=O)CN1CCSCC1)CC3 | / | / | . | 53 | . | +
Cc1ccc(S(=O)(=O)/N=C2/C=C(Sc3ncn[nH]3)C(=O)c3ccccc32)cc1 | 50 | . | 95 | . | 34[fluorescence artefact?] | .
CSc1ccccc1NC(=S)Nc1ccc(S(N)(=O)=O)cc1 | 36 | . | . | . | . | .
CCOC(=O)c1c(NC(=S)NC)sc2c1CC(C)(C)SC2 | . | . | . | 52.4 | . | .
O=C(O)CCSc1nnc(SCC(=O)NC2CCS(=O)(=O)C2)s1 (stereo not drawn) | . | / | / | / | / | /
CCOC(=O)C(C(=O)OCC)c1cc(Br)c2noc3c2c1C(=O)c1ccccc1-3 | . | . | 87 | ? | . | ?
Cc1ccc(-c2ccc(/C=N/NC(=S)Nc3ccccc3)o2)cc1[N+](=O)[O-] | 38 | . | . | . | . | .
COc1cccc(NC(=O)CN(C)C(=O)CCc2nc3sc4c(c3c(=O)[nH]2)CCCC4)c1 | . | 49 | . | . | / | .
Cc1ccc(S(=O)(=O)Nc2c(Cl)c(Cl)c(O)c3ccccc23)cc1 | / | . | 92 | . | / | .
CCn1c(C)c(C(C)=O)c(N2CCN(c3ccccn3)CC2)nc1=S | . | . | . | 66.2 | . | +
Cc1ccc(NC(=S)NCCN(C2CCCCC2)C2CCCC2)cc1C | . | . | . | + | . | +
CCNC(=O)C1(C)CCCN1C(=O)c1cc(C)on1 (stereo not drawn) | . | / | / | / | / | /
SMILES | PABP1 MLLE inh | core dimer inh | UBC9 SUMO inh | eIF4H inh | eIF4E-4G inh | PABP FP inh
CC(C)CN1CC(C)C(=O)NC1=S (stereo not drawn) | . | / | / | / | / | /
C=CCSc1nnc(NC(=O)c2cn(CC)c3nc(C)ccc3c2=O)s1 | . | . | . | . | . | +
Cc1ccccc1NC(=O)c1nc2nccc(C)n2n1 | . | . | . | + | . | .
CCN(CC)c1nc2c3c(nc4c(c3c1C#N)CC(=O)N4c1ccc(Cl)cc1)NC(C)=N2 | . | . | . | . | . | .
O=C(O)c1ccc(N/N=C/c2ccc(-c3cc(Cl)ccc3Cl)o2)cc1 | . | . | . | . | . | .
Cc1cccc(OCC(=O)N2CCOCC2)c1 | . | . | . | 8.3 | . | +
CSCCC(NC(=O)c1ccccc1Cl)C(=O)N1CC(C)OC(C)C1 (stereo not drawn) | . | / | / | / | / | /
COc1cc(C(=O)Nc2cccc(-c3cn4cccnc4n3)c2)cc(OC)c1OC | . | . | . | . | . | .
CCN1CCN(CCCNC(=O)c2ccc(CS(=O)c3ccc(Br)cc3)o2)CC1 (stereo not drawn) | . | . | . | . | / | .
Cc1ccc(CSc2cc(C)[nH]c(=O)n2)cc1 | . | 53 | . | . | / | .
CCCN(C(=O)c1cc2c(s1)CCC2)c1c(N)n(Cc2ccccc2)c(=O)[nH]c1=O | . | . | / | 96 | . | +
O=C(Nc1ccc(Cl)c(Cl)c1)Nn1cnnc1 | . | / | 66.9 | . | / | .
Cc1ccc(C(C)C)c(OCc2n[nH]c(=S)o2)c1 | . | . | . | . | . | .
COc1ccc(NC(=O)Nc2ccc([N+](=O)[O-])cc2)cn1 | 58 | . | . | 82 | / | +
CCOC(=O)c1ccc(NC(=O)CSc2nncn2-c2cccnc2)cc1 | . | . | . | . | / | .
Cc1cccc(NC(=O)CCc2nc3sc4c(c3c(=O)[nH]2)CCCC4)c1 | . | . | / | / | / | /
CC[C@H](C)[C@H](NC(=O)OCc1ccccc1)C(=O)OCC(=O)Nc1ccc(N2CCOCC2)cc1 | . | . | / | / | / | /
Cc1[nH]nc2c1C(c1ccc(F)cc1)C(C#N)=C(N)O2 (stereo not drawn) | . | . | . | . | . | .
CC(=O)c1ccc(NC(=O)c2noc3c2CCC3)cc1 | . | . | . | . | . | .
COCCCNC(=O)c1ccc2c3c(onc13)-c1ccccc1C2=O | . | . | . | ? | . | ?
OCCNCCSc1nc(C2CCCCC2)n(-c2ccccc2Cl)n1 | . | . | . | 4.8 | . | .
C/C=C/C=C\C(=O)Nc1cccc(C2=NOC3(C2)C[C@H](C(N)=O)N(C(=O)CC#N)C3)c1 (stereo partly drawn) | . | . | . | . | . | .
CCOCC(=O)Nc1nc(C)cc(C)n1 | . | . | 69 | . | . | .
CCCCn1c(N)c(N(CC(C)C)C(=O)CSC(C)C(=O)Nc2cc(C)on2)c(=O)[nH]c1=O (stereo not drawn) | . | . | / | / | / | /
COc1ccccc1CN1CC(C(=O)NCc2cc(F)ccc2C)CCC1=O (stereo not drawn) | . | / | . | . | / | .
SMILES | PABP1 MLLE inh | core dimer inh | UBC9 SUMO inh | eIF4H inh | eIF4E-4G inh | PABP FP inh
CC(OC(=O)Cn1[nH]c(=O)c2ccccc2c1=O)C(=O)Nc1ccc(Cl)cn1 (stereo not drawn) | . | / | / | / | / | /
O=C(CC(SCCO)c1ccc2c(c1)OCO2)c1cccs1 (stereo not drawn) | 43 | . | . | . | . | .
O=C(O)CSc1c2ccccc2cc2ccccc12 | 38.2 | . | . | . | / | .
COc1ccccc1CN(C)CC(=O)NC1CCCc2ccccc21 (stereo not drawn) | . | . | . | . | . | .
COc1ccc(C(C(=O)NC2CCCC2)N(C(=O)c2snc(-c3ccc(F)cc3)c2N)c2ccc(F)cc2)cc1 (stereo not drawn) | . | . | . | . | . | .
c1ccc(OCc2nnc3sc(-c4cccs4)nn23)cc1 | . | . | . | . | . | .
O=C(Nc1cccc(Cl)c1)Nn1cnnc1 | . | . | 51.1 | . | . | .
CCOC(=O)CC1CCCCN1Cc1cn[nH]c1-c1ccc(F)cc1F (stereo not drawn) | . | . | . | . | . | .
CC[n+]1ccc(/C=C2\Sc3ccccc3N2CCCS(=O)(=O)[O-])c2ccccc21 | . | . | . | . | . | +
OC(CN1CCNCC1)Cn1ccc2ccccc21 (stereo not drawn) | / | . | . | . | / | .
Cc1occc1C(=O)NCc1ccc(C(=O)O)o1 | . | . | . | . | . | .

Bioassay records from PubChem.
